Consider six compounds from ChEMBL document CHEMBL1153789, “The methoxylated flavones eupatorin and cirsiliol induce CYP1 enzyme expression in MCF7 cells” (J Nat Prod, 2009).

Molecules are shown by their SMILES. The source made the active and inactive calls. The rule behind the calls is not given here.

Common to all, as to format: functional, cell-based
Test [1] relates to MCF7. The test is described as follows: Induction of CYP1B1 expression in human MCF7 cells at 10 nM after 24 hrs by 7-ethoxyresorufin-O-deethelase assay. The essentials:
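MCF7 cells were exposed for 24 h to 0.31, 0.625, 1.25 or 2.5 µM flavone, with 10 nM TCDD as positive control and 0.1% DMSO as negative control. CYP1 activity was read by 7-ethoxyresorufin-O-deethylation (EROD), which is mainly CYP1A1-selective, though CYP1B1 may contribute. The time course used 2.5 µM. Three replicates.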

Test [2] relates to MCF7. The test is described as follows: Antiproliferative activity in human MCF7 cells after 96 hrs by MTT assay. As to conditions: MCF7, 96 h.
Test [3] concerns MCF7. The test can be described thus: Antiproliferative activity in human MCF7 cells after 96 hrs by MTT assay in presence of acacetin. (In general: Tetrazolium dyes change colour on reduction, which living cells bring about.)
For test [4], the system named is MCF7. The test can be described thus: Induction of CYP1B1 expression in human MCF7 cells after 24 hrs by 7-ethoxyresorufin-O-deethelase assay. The essentials:
(§1)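 EROD (7-ethoxyresorufin-O-deethylase) activity in MCF7 cells after 24 h exposure to 0.31, 0.625, 1.25, 2.5 µM flavone; 10 nM TCDD positive control, 0.1% DMSO negative control; three replicates. Read-out reflects mainly CYP1A1, with possible CYP1B1 contribution.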

The subject of test [5] is MCF7. The test can be described thus: Induction of CYP1A1 expression in human MCF7 cells at 5 uM after 24 hrs by RT PCR. Summed up: (§2)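 MCF7 cells treated 24 h (0, 1.25, 2.5, 5 µM; 10 nM TCDD reference); RT-PCR for CYP1A1, CYP1B1 and β-actin, primers per Döhr et al.; band intensities normalized to β-actin, semiquantitative; gels representative of three individual experiments.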

Test [6] concerns MCF7. The test can be described thus: Induction of CYP1B1 expression in human MCF7 cells at 5 uM after 24 hrs by RT PCR. Summed up:
as §2

For test [7], the system named is MCF7. The test is described as follows: Induction of CYP1A1 expression in human MCF7 cells after 24 hrs by 7-ethoxyresorufin-O-deethelase assay. Summed up:
as §1

Test [8] concerns MCF7. The test can be described thus: Induction of CYP1A1 expression in human MCF7 cells at 0.5 uM to 10 uM after 24 hrs by RT PCR and DNA electrophoresis.
Test [9] concerns MCF7. The test is described as follows: Antiproliferative activity in human MCF7 cells at 1.5 uM after 96 hrs by MTT assay.
Test [10] has as its system MCF7. The test is described as follows: Induction of CYP1B1 expression in human MCF7 cells at 1.25 uM after 24 hrs by RT PCR. Summed up:
as §2

Test [11] relates to MCF7. The test can be described thus: Induction of CYP1A1 expression in human MCF7 cells at 2.5 uM after 24 hrs by RT PCR. Summed up: as §2

In the case of `Clc1cc2c(cc1Cl)Oc1cc(Cl)c(Cl)cc1O2`, the outcome in the test with MCF7 [1] was Active.

With `COc1ccc(-c2cc(=O)c3c(O)c(OC)c(OC)cc3o2)cc1O` [EUPATORIN], in the test with MCF7 [2], the IC50 (usually the concentration that gives 50% inhibition) amounted to 7 µM. The result with MCF7 [3] was inactive. In addition, the Activity result with MCF7 [4] and in the test with MCF7 [7] was “Dose-dependent effect” throughout. The outcome with MCF7 [5] and in the test on MCF7 [6] was Active.

As to `O=c1c(O)c(-c2ccc(O)c(O)c2)oc2cc(O)cc(O)c12`, the result in the test on MCF7 [8] was Active.

Take `O=c1c(O)c(-c2ccc(O)cc2)oc2cc(O)cc(O)c12`: the result in the test with MCF7 [8] was inactive.

As for `COc1ccc(-c2cc(=O)c3c(O)cc(O)cc3o2)cc1`, the outcome in the test on MCF7 [9] was inactive.

In the case of `COc1cc2oc(-c3ccc(O)c(O)c3)cc(=O)c2c(O)c1OC` [CIRSILIOL], the concentration for an effect of 25% (IC25) (in general, the concentration at which the effect reaches the 25% level) with MCF7 [2] amounted to 0.5 µM; with MCF7 [3] (MCF7, 96 h) it was 5 µM. The IC50 in the test on MCF7 [2] was 8 µM; in the test with MCF7 [3] (MCF7, 96 h), 15 µM. Besides, the outcome in the test with MCF7 [10], with MCF7 [11] and in the test with MCF7 [6] was Active. For the same compound, in the test with MCF7 [5], the outcome was inactive.
